{"source": "ChEMBL document CHEMBL2375282", "about": "“Spirohexenolide A targets human macrophage migration inhibitory factor (hMIF)” (J Nat Prod, 2013)", "key": {"[1]": {"test": "Cytotoxicity against human NCI60 cells by MTT assay", "type": "functional"}, "[2]": {"molecular_target": "T1, Macrophage migration inhibitory factor (Homo sapiens, UniProt P14174)", "T1 sequence (P14174 whole entry)": "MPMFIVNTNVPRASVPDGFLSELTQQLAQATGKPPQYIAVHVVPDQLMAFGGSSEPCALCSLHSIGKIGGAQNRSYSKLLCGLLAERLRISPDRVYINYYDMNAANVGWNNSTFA", "test": "Binding affinity to human recombinant MIF expressed in Escherichia coli BL21(DE3) by isothermal titration calorimetric assay", "in_short": "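Recombinant hMIF from E. coli BL-21(DE3) (pET-11b), purified by SP/Q flow-through, dialyzed in 50 mM potassium phosphate pH 7.4. ITC at 30 °C: 1.25 mM hMIF titrated from syringe into 1.5 mL of 0.5 mM ligand in the same buffer with 2% DMSO. Buffer-only titration used as control. Kd fitted with a sigmoid function over multiple analyses.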"}, "[3]": {"molecular_target": "T2, Macrophage migration inhibitory factor (Homo sapiens) (UniProt P14174)", "T2 sequence (whole entry)": "T1 sequence (P14174 whole entry)", "test": "Inhibition of human recombinant MIF tautomerase activity expressed in Escherichia coli BL21(DE3) at 100 uM in presence of dopachrome", "in_short": "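Dopachrome made from 0.24 mM DOPA plus 0.48 mM NaIO4 in 25 mM potassium phosphate pH 7.2, 5 min at rt. Added 1:1 to wells holding 10 μM purified recombinant hMIF premixed with 100 μM compound. Kinetics followed immediately at 485 nm. Controls: buffer, compound alone, hMIF alone.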"}, "HCT-116 [4]": {"system": "HCT-116", "test": "Growth inhibition of human HCT116 cells", "type": "functional", "in_short": "(§1)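 HCT-116 cells grown in McCoy's 5A with 10% heat-inactivated FCS and penicillin/streptomycin at 37 °C, 5% CO2. Conventional MTT assay, run in triplicate at 5 or 6 concentrations spanning 0 to 0.035 mg/mL. Repeated until deviation fell within 5%.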"}, "HCT-116 [5]": {"system": "HCT-116", "test": "Cytotoxicity against human HCT116 cells by MTT assay", "type": "functional, cell-based", "in_short": "as §1"}, "[6]": {"molecular_target": "T2, Macrophage migration inhibitory factor (Homo sapiens)", "test": "Inhibition of human recombinant Alexa 488-labeled MIF expressed in Escherichia coli BL21(DE3) assessed as inhibition of uptake into human HCT116 cells at 30 uM after 2 hrs by inverted confocal microscopic analysis", "settings": "HCT-116", "in_short": "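Recombinant hMIF labeled with Alexa Fluor 488 (~0.3 dye per protein) in NaHCO3 pH 8.3. HCT-116 cells given 1.5 μM Alexa-hMIF premixed with 30 μM compound for 2 h at 37 °C, then washed and fixed with formaldehyde/glutaraldehyde. Two-color confocal imaging: 375 nm excitation with 448 nm emission, and 488 nm excitation with 524 nm emission.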"}, "[7]": {"molecular_target": "T2, Macrophage migration inhibitory factor (Homo sapiens)", "test": "Inhibition of human MIF-mediated AKT phosphorylation expressed in mouse NIH/3T3 cells after 30 mins by Western blotting analysis", "type": "cell-based", "settings": "NIH3T3", "in_short": "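NIH/3T3 cells grown 24 h in DMEM with 10% FCS in 12-well plates, then serum-starved 24 h. Treated 30 min with hMIF (1 μg) plus DMSO or plus compound (0.1 μg) in 100 μL medium. Lysates blotted for p-Akt Ser473, total Akt and GAPDH. p-Akt/Akt ratio normalized to GAPDH, with untreated cells set to 1. Three independent experiments.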"}, "[8]": {"molecular_target": "T2, Macrophage migration inhibitory factor (Homo sapiens)", "test": "Binding affinity to MIF in human HCT116 live cell lysates by Western blotting analysis", "settings": "HCT-116", "in_short": "(§2)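 Affinity capture with immunoaffinity-fluorescent (IAF)-tagged probe. Live-cell route: HCT116 cells incubated 4 h at 37 °C with 15 μg probe in 15 mL media, then lysed (D-PBS, 5 mM EDTA, 1% NP-40, protease inhibitors). Whole-lysate route: probe added after lysis. Lysate immunoprecipitated on anti-IAF mAb resin 4 h at 4 °C. Elution with 0.1 M glycine-HCl pH 2.5, then NuPAGE and blotting with anti-hMIF mAb.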"}, "[9]": {"test": "Cellular uptake in human HCT116 cells assessed as lysosomal localization at 10 uM after 6 to 12 hrs by inverted confocal microscopic analysis", "type": "ADME, cell-based, Lysosome", "settings": "hct-116, 10 µM", "in_short": "(§3)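 Live HCT116 cells in McCoy's 5A with 10% FCS, 37 °C, 5% CO2. Compound added as 10× stock in media, final DMSO under 0.5%. Time-lapse imaging over 24 h at 10–15 min intervals, then spinning-disk confocal at selected times (1, 6, 24 h) with IAF tag excitation 360 nm and emission 470 nm. Lysosomes counterstained with LysoTracker Red after fixation in formaldehyde/glutaraldehyde.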"}, "HCT-116 [10]": {"system": "HCT-116", "test": "Cellular uptake in human HCT116 cells assessed as increase in blue fluorescence at 10 uM after 1 hr by inverted confocal microscopic analysis", "type": "ADME, cell-based", "settings": "hct-116, 1 h", "in_short": "as §3"}, "[11]": {"test": "Drug uptake in human HCT116 cell membrane at 10 uM after 1 hr by inverted confocal microscopic analysis", "type": "ADME, cell-based", "settings": "hct-116, 1 h", "in_short": "as §3"}, "[12]": {"molecular_target": "T2, Macrophage migration inhibitory factor (Homo sapiens)", "test": "Binding affinity to MIF in human HCT116 whole cell lysates by Western blotting analysis", "settings": "HCT-116", "in_short": "as §2"}, "HCT-116 [13]": {"system": "HCT-116", "test": "Cytotoxicity against human HCT116 cells assessed as compaction of chromatin at 10 uM after 24 hrs by inverted confocal microscopic analysis", "type": "cell-based", "settings": "hct-116, 24 h", "in_short": "as §3"}, "[14]": {"test": "Drug uptake in human HCT116 cell cytoplasm at 10 uM after 1 hr by inverted confocal microscopic analysis", "type": "ADME, cell-based", "settings": "hct-116, 1 h", "in_short": "as §3"}, "[15]": {"molecular_target": "T2, Macrophage migration inhibitory factor (Homo sapiens)", "test": "Binding affinity to human recombinant MIF expressed in Escherichia coli BL21(DE3) lysates by Western blotting analysis", "in_short": "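E. coli BL21(DE3) lysate expressing recombinant hMIF (pET-11b, 0.4 mM IPTG, 4 h), 1–2 mg net protein. Immunoprecipitated with 1 μg IAF-tagged probe on anti-IAF mAb resin, 4 h at 4 °C. Glycine-HCl pH 2.5 elution. Blot probed with mouse anti-hMIF monoclonal and AP-conjugated secondary, BCIP/NBT development.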"}, "HCT-116 [16]": {"system": "HCT-116", "test": "Cytotoxicity against human HCT116 cells assessed as membrane blebbing at 10 uM after 24 hrs by inverted confocal microscopic analysis", "type": "cell-based", "settings": "hct-116, 24 h", "in_short": "as §3"}, "[17]": {"settings": "read-out: LC50 (the source's name)"}}, "note": "Calls of active or inactive are those of the source. No cut-off for these calls is given here.", "data": [{"smiles": "CC1=C[C@]2(C)/C=C(C)/C=C/C[C@@H](O)/C=C3C=C/C(=C4\\C(=O)O[C@]2(C[C@@H]1C)C4=O)OC/3", "values": [{"measurement": "GI50", "setting": "[1]", "value": 2.16, "unit": "µM"}, {"measurement": "TGI", "setting": "[1]", "value": 8.81, "unit": "µM"}, {"measurement": "CC50", "setting": "[1]; [17]", "value": 33.2, "unit": "µM"}, {"measurement": "Kd", "setting": "[2]", "value": 35.9, "unit": "µM"}, {"measurement": "inhibition", "setting": "[3]", "value": "inactive"}, {"measurement": "GI50", "setting": "HCT-116 [4]", "value": 0.79, "unit": "µM"}, {"measurement": "TGI", "setting": "HCT-116 [4]", "value": 5.01, "unit": "µM"}, {"measurement": "CC50", "setting": "HCT-116 [4]; [17]", "value": 100, "unit": "µM"}, {"measurement": "IC50", "setting": "HCT-116 [5]", "value": 36, "unit": "µM"}, {"measurement": "inhibition", "setting": "[6]", "value": "Active"}, {"measurement": "inhibition", "setting": "[7]", "value": "Active"}]}, {"smiles": "CC1=C[C@]2(C)/C=C(C)/C=C/C[C@@H](OC(=O)CCC(=O)NCCCCCCNC(=O)Cc3cc(=O)oc4cc(N(C)C)ccc34)/C=C3C=C/C(=C4\\C(=O)O[C@]2(C[C@@H]1C)C4=O)OC/3", "values": [{"measurement": "Activity", "setting": "[8]", "value": "Active"}, {"measurement": "Drug uptake", "setting": "[9]", "value": "Active"}, {"measurement": "Drug uptake", "setting": "HCT-116 [10]", "value": "Active"}, {"measurement": "Drug uptake", "setting": "[11]", "value": "Active"}, {"measurement": "Activity", "setting": "[12]", "value": "Active"}, {"measurement": "inhibition", "setting": "[3]", "value": "inactive"}, {"measurement": "IC50", "setting": "HCT-116 [5]", "value": 6, "unit": "µM"}, {"measurement": "Activity", "setting": "HCT-116 [13]", "value": "Toxic"}, {"measurement": "Drug uptake", "setting": "[14]", "value": "Active"}, {"measurement": "Activity", "setting": "[15]", "value": "Active"}, {"measurement": "Activity", "setting": "HCT-116 [16]", "value": "Toxic"}]}, {"smiles": "CC1=C[C@]2(C)/C=C(C)/C=C/C[C@@H](OC(=O)CCn3cc(CNC(=O)Cc4cc(=O)oc5cc(N(C)C)ccc45)nn3)/C=C3C=C/C(=C4\\C(=O)O[C@]2(C[C@@H]1C)C4=O)OC/3", "values": [{"measurement": "IC50", "setting": "HCT-116 [5]", "value": 21.2, "unit": "µM"}]}]}
